Calls of active or inactive are those of the source. No cut-off for these calls is given here.
How the values were obtained:
[1] = target: T1, Acid ceramidase (Homo sapiens) (UniProt Q13510); test: Inhibition of acid ceramidase in human SH-SY5Y cells assessed as decrease in sphingosine level measured after 3 hrs by LC/MS analysis; format: cell-based
T1 sequence (whole entry): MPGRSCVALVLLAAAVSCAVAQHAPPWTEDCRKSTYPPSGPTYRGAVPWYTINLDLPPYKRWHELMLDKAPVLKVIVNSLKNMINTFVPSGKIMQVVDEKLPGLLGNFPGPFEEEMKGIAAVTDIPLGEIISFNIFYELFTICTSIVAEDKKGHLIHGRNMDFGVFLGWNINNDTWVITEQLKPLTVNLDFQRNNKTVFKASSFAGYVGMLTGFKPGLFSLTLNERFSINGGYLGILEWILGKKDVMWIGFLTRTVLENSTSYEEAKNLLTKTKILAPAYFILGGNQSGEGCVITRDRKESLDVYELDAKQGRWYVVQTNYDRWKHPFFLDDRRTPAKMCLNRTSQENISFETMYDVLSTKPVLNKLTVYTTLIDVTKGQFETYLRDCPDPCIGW
Summary of the method: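 SH-SY5Y neuroblastoma cells exposed 3 h to 1, 2.5, 5 and 10 μM; AC activity by LC/MS-based assay; ceramide species, sphingosine, SM and HexCer (d18:1/16:0) quantified by LC/MS; means ± S.E.M. of at least six determinations, experiment repeated twice.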

[2] = target: T1, Acid ceramidase (Homo sapiens); test: Inhibition of acid ceramidase in human SH-SY5Y cells assessed as decrease in sphingosine level at 10 uM measured up to 6 hrs by LC/MS analysis; format: cell-based
Summary of the method: (§1)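 Human neuroblastoma SH-SY5Y cells incubated with compound at 10 μM for 30 min, 1 h, 3 h and 6 h; AC activity by LC/MS-based activity assay; Cer (d18:0/16:0), Cer (d18:1/16:0), sphingosine, SM (d18:1/16:0) and HexCer (d18:1/16:0) quantified by LC/MS.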

[3] = Unbound drug level in brain of twitcher mouse model of Krabbe's disease at 90 mg/kg,ip administered once daily for 20 days measured 1 hr post-last dose; format: ADME, organism-based; settings: in vivo
Summary of the method: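 Twitcher mice dosed i.p. once daily for 20 days, sacrificed 1 h after last dose (day 20); drug measured in plasma and brain; unbound levels from unbound fractions (mean of two technical replicates); N = 3 males + 3 females per group.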

[4] = target: T1, Acid ceramidase (Homo sapiens); test: Inhibition of acid ceramidase in human SH-SY5Y cells at 10 uM using N-lauroyl ceramide as substrate by LC/MS analysis; format: cell-based; settings: TDE = time-dependent effect; summary of the method: as §1

CC(C)CNC(=O)n1c(=O)oc2cc(C3CCN(C)CC3)ccc21
inhibition [1]: Dose-dependent effect
inhibition [2]: Active
Drug uptake(free) [3]: 2.15 µM
inhibition [4]: Tde

Source: ChEMBL document CHEMBL4342473, “Lead Optimization of Benzoxazolone Carboxamides as Orally Bioavailable and CNS Penetrant Acid Ceramidase Inhibitors” (J Med Chem, 2020)
